Among the data in ChEMBL document CHEMBL3244113, “Antimycotic imidazoles. part 4. Synthesis and antifungal activity of ketoconazole, a new potent orally active broad-spectrum antifungal agent” (1979) are GI and Activity values, retold here.

Experiment [1] relates to Trichophyton mentagrophytes. The experiment in a line: Antifungal activity against Trichophyton mentagrophytes assessed as growth inhibition in sabouraud broth after 14 days. The format is functional. In outline:
(§1)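 Broth dilution in Sabouraud broth, with or without 10% inactivated bovine serum, incubated 14 days. Read-out: concentration (µg/mL) giving complete or marked inhibition of growth. Tested in preliminary experiments.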

Experiment [2] concerns Aspergillus fumigatus. The experiment can be described thus: Antifungal activity against Aspergillus fumigatus assessed as growth inhibition in sabouraud broth after 14 days in presence of 10% inactivated bovine serum. The format is functional.
The test system of experiment [3] is Candida albicans. The experiment in a line: Antifungal activity against Candida albicans assessed as growth inhibition in sabouraud broth after 14 days. The format is functional. In outline:
as §1

Experiment [4] has as its system Candida albicans. The experiment can be described thus: Antifungal activity against Candida albicans B2630 infected in ovariectomized and hysterectomized Wistar rat vaginal candidosis model at 1.25 mg/kg, po for 14 days by prophylactic treatment. The format is functional, organism-based. Also noted: dose 1.25 mg/kg. The procedure, abridged: (§2)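 Female Wistar rats (100 g) were ovariectomized and hysterectomized under thalamonal anaesthesia. From 3 weeks later, and weekly thereafter, each received oestradiol undecanoate 100 µg in sesame oil s.c. Pseudooestrus was confirmed by vaginal smear. Rats were infected intravaginally with 8×10^5 C. albicans B 2630 cells in 0.2 mL saline. Compound in PEG 200 was given daily by gavage from the day of infection. Vaginal swab smears were taken on days 7, 11 and 14. Read-out: negative animals/total.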

Experiment [5] relates to Candida albicans. The experiment can be described thus: Antifungal activity against Candida albicans B2630 infected in ovariectomized and hysterectomized Wistar rat vaginal candidosis model at 2.5 mg/kg, po for 14 days by prophylactic treatment. The format is functional, organism-based. More on the design: dose 2.5 mg/kg. The procedure, abridged:
as §2

The test system of another experiment is Cryptococcus neoformans. The experiment in a line: Antifungal activity against Cryptococcus neoformans assessed as growth inhibition in sabouraud broth after 14 days. The format is functional. In outline: as §1
The next experiment has as its system Streptococcus pyogenes. The experiment can be described thus: Antifungal activity against Streptococcus pyogenes assessed as growth inhibition in sabouraud broth after 14 days. The format is functional. The procedure, abridged:
as §1

In experiment [6] the test system is Erysipelothrix rhusiopathiae. The experiment can be described thus: Antifungal activity against Erysipelothrix insidiosa assessed as growth inhibition in sabouraud broth after 14 days. The format is functional. The procedure, abridged: as §1
The subject of experiment [7] is Microsporum canis. The experiment can be described thus: Antifungal activity against Microsporum canis assessed as growth inhibition in sabouraud broth after 14 days in presence of 10% inactivated bovine serum. The format is functional. In outline:
as §1

For experiment [8], the system named is Microsporum canis. The experiment can be described thus: Antifungal activity against Microsporum canis assessed as growth inhibition in sabouraud broth after 14 days. The format is functional. In outline: as §1
Experiment [9] deals with Aspergillus fumigatus. The experiment can be described thus: Antifungal activity against Aspergillus fumigatus assessed as growth inhibition in sabouraud broth after 14 days. The format is functional.
For experiment [10], the system named is Candida albicans. The experiment in a line: Antifungal activity against Candida albicans B2630 infected in guinea pig cutaneous candidosis model at 10 mg/kg, po for 14 days measured on day 21. The format is functional, organism-based. More on the design: dose 10 mg/kg. In outline:
(§3)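 Guinea pig cutaneous candidosis. Compound dissolved in PEG 200, given by oral gavage once daily for 14 consecutive days; placebo group included. Read-out: ratio of infection-negative animals to total at day 21.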

In another experiment the test system is Trichophyton rubrum. The experiment can be described thus: Antifungal activity against Trichophyton rubrum assessed as growth inhibition in sabouraud broth after 14 days. The format is functional. The procedure, abridged:
as §1

The test system of experiment [11] is Sporothrix schenckii. The experiment can be described thus: Antifungal activity against Sporothrix schenckii assessed as growth inhibition in sabouraud broth after 14 days. The format is functional. The procedure, abridged: as §1
Experiment [12] has as its system Trichophyton mentagrophytes. The experiment can be described thus: Antifungal activity against Trichophyton mentagrophytes assessed as growth inhibition in sabouraud broth after 14 days in presence of 10% inactivated bovine serum. The format is functional. In outline:
as §1

A further experiment concerns Phialophora verrucosa. The experiment in a line: Antifungal activity against Phialophora verrucosa assessed as growth inhibition in sabouraud broth after 14 days. The format is functional. In outline: as §1
Experiment [13] has as its system Candida albicans. The experiment in a line: Antifungal activity against Candida albicans B2630 infected in ovariectomized and hysterectomized Wistar rat vaginal candidosis model at 2.5 mg/kg, po for 11 days by prophylactic treatment. The format is functional, organism-based. More on the design: dose 2.5 mg/kg.
Experiment [14] deals with Candida albicans. The experiment can be described thus: Antifungal activity against Candida albicans assessed as growth inhibition in sabouraud broth after 14 days in presence of 10% inactivated bovine serum. The format is functional. In outline:
as §1

The test system of another experiment is Saprolegnia. The experiment in a line: Antifungal activity against Saprolegnia Sp. assessed as growth inhibition in sabouraud broth after 14 days. The format is functional. In outline: as §1
Experiment [15] concerns Sporothrix schenckii. The experiment can be described thus: Antifungal activity against Sporothrix schenckii assessed as growth inhibition in sabouraud broth after 14 days in presence of 10% inactivated bovine serum. The format is functional. The procedure, abridged: as §1
The subject of experiment [16] is Candida tropicalis. The experiment in a line: Antifungal activity against Candida tropicalis assessed as growth inhibition in sabouraud broth after 14 days in presence of 10% inactivated bovine serum. The format is functional. The procedure, abridged: as §1
The subject of experiment [17] is Staphylococcus haemolyticus. The experiment can be described thus: Antifungal activity against Staphylococcus haemolyticus assessed as growth inhibition in sabouraud broth after 14 days. The format is functional. In outline:
as §1

The test system of another experiment is Coccidioides immitis. The experiment in a line: Antifungal activity against Coccidioides immitis infected in mouse coccidioidomycosis model assessed as cell killing activity at 40 mg/kg, po od for 2.5 weeks relative to control. The format is functional.
Experiment [18] concerns Candida albicans. The experiment in a line: Antifungal activity against Candida albicans B2630 infected in guinea pig cutaneous candidosis model at 0.63 mg/kg, po for 14 days measured on day 21. The format is functional, organism-based. More on the design: dose 0.63 mg/kg. The procedure, abridged:
as §3

The subject of experiment [19] is Candida albicans. The experiment can be described thus: Antifungal activity against Candida albicans B2630 infected in ovariectomized and hysterectomized Wistar rat vaginal candidosis model at 5 mg/kg, po for 14 days by prophylactic treatment. The format is functional. In outline: as §2
Experiment [20] relates to Candida albicans. The experiment in a line: Antifungal activity against Candida albicans B2630 infected in ovariectomized and hysterectomized Wistar rat vaginal candidosis model at 5 mg/kg, po for 5 days by prophylactic treatment. More on the design: dose 5 mg/kg. The format is functional, organism-based.
Experiment [21] concerns Candida tropicalis. The experiment can be described thus: Antifungal activity against Candida tropicalis assessed as growth inhibition in sabouraud broth after 14 days. The format is functional. The procedure, abridged:
as §1

Experiment [22] concerns Candida albicans. The experiment in a line: Antifungal activity against Candida albicans B2630 infected in guinea pig cutaneous candidosis model at 2.5 mg/kg, po for 14 days measured on day 21. The format is functional, organism-based. More on the design: dose 2.5 mg/kg. In outline:
as §3

Activity calls are given as the source filed them. No cut-off for these calls is given here.

For `CC(=O)N1CCN(c2ccc(OCC3COC(Cn4ccnc4)(c4ccc(Cl)cc4Cl)O3)cc2)CC1` (racemic) [KETOCONAZOLE], the GI in experiment [1] stood at 0.1 µg/mL; in the experiment on Aspergillus fumigatus [2], 10 µg/mL; in the experiment with Candida albicans [3], 10 µg/mL; in the experiment on Cryptococcus neoformans it was 1 µg/mL; in the experiment with Streptococcus pyogenes, 10 µg/mL; in [6], 10 µg/mL. Also, the GI in the experiment with Microsporum canis [7] came out at 1 µg/mL; in the experiment on Microsporum canis [8], 10 µg/mL; with Aspergillus fumigatus [9] it was 100 µg/mL; with Trichophyton rubrum, 1 µg/mL; in the experiment with Sporothrix schenckii [11], 1 µg/mL; in [12], 0.1 µg/mL. Moreover, the GI with Phialophora verrucosa is 1 µg/mL; in the experiment with Candida albicans [14], 1 µg/mL; in the experiment with Saprolegnia it was 1 µg/mL; in the experiment on Sporothrix schenckii [15], 1 µg/mL; with Candida tropicalis [16] it was 0.1 µg/mL; in experiment [17], 100 µg/mL. Besides, in the experiment with Candida tropicalis [21], the GI worked out at 1 µg/mL. For the same molecule, the result with Candida albicans [4], in the experiment with Candida albicans [5], in the experiment with Candida albicans [10], in the experiment with Candida albicans [20] and in the experiment with Candida albicans [22] was Active. Besides, the outcome in the experiment with Candida albicans [13] and in the experiment with Candida albicans [18] was inactive. In addition, the Activity is listed as >60% with Coccidioides immitis and 100% with Candida albicans [19].
`Clc1ccc(COC(Cn2ccnc2)c2ccc(Cl)cc2Cl)c(Cl)c1` (configuration not stated) [MICONAZOLE]: the GI in experiment [1] was 0.01 µg/mL; in the experiment on Aspergillus fumigatus [2], >10 µg/mL; in the experiment on Candida albicans [3], 10 µg/mL; with Cryptococcus neoformans, 1 µg/mL; with Streptococcus pyogenes, 0.01 µg/mL; in experiment [6] it was 0.01 µg/mL. The GI with Microsporum canis [7] amounted to 10 µg/mL; in the experiment on Microsporum canis [8], 1 µg/mL; in the experiment with Aspergillus fumigatus [9], 10 µg/mL; in the experiment with Trichophyton rubrum, 1 µg/mL; in the experiment with Sporothrix schenckii [11] it was 1 µg/mL; in experiment [12], 0.1 µg/mL. The GI in the experiment with Phialophora verrucosa is 100 µg/mL; in the experiment with Candida albicans [14] it was >10 µg/mL; in the experiment with Saprolegnia, 10 µg/mL; in the experiment with Sporothrix schenckii [15] it was 10 µg/mL; with Candida tropicalis [16] it was >10 µg/mL; in [17], 10 µg/mL. Besides, the GI in the experiment on Candida tropicalis [21] was 1 µg/mL.
